# A selection: hits, their analogues and other compounds. The true share with any hit is near 2%.
# CHRM5 PAM = human M5 muscarinic receptor positive allosteric modulators, primary screen, CHO-K1 cells, Fluo-8 calcium fluorescence; Muscarinic acetylcholine receptor M5 (Homo sapiens), P08912; CHO-K1 hM5, ACh EC20 PAM; 0% = ACh EC20, 100% = ACh EC100; activation, % at 3 µM; 360,000 tested, 0.3% active;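 active = activation above the run cutoff, the mean activation of all test compounds plus 3 SD, cut at about 18% in these data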
#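 System: CHO-K1 hM5 cells. Reagent: acetylcholine, EC20 level. Compound dosing: single dose, 3 µM nominal final test concentration. Timing: Post-acetylcholine fluorescence recording 140 s. Detection: Fluo-8 calcium fluorescence. Read-out: % activation, ACh-normalized. Benchmarks: ACh EC20 and EC100 wells. Repeats: singlicate, one well per test compound.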
# M1 ag = human M1 muscarinic receptor agonists, primary screen, Fluo-8 calcium fluorescence, CHO-K1 cells, HTS; Muscarinic acetylcholine receptor M1 (Homo sapiens), P11229; CHO-K1 hM1, agonist mode; 0% DMSO, 100% acetylcholine EC100; activation, % at 3 µM; 360,000 tested, 0.33% active;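 active = activation above the run's mean compound activation plus 3 SD, cut at about 16% in these data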;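 also: peak over basal fluorescence ratio within a 140 s kinetic read after compound addition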
# Target sequence (P11229 whole entry, looked up): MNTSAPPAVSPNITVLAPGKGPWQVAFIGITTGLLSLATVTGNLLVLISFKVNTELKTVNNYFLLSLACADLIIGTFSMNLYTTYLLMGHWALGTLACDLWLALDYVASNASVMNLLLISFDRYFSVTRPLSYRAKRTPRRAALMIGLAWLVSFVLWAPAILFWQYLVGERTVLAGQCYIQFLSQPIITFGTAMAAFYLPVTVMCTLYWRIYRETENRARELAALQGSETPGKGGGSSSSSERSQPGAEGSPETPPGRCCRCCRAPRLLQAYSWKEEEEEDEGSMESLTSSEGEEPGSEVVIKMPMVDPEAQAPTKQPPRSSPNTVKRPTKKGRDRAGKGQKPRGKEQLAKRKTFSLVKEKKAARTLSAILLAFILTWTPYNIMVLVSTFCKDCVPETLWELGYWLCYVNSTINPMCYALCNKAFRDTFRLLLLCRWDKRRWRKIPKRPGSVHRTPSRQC
# CHRM5 agonist = human M5 muscarinic receptor agonists, primary screen, CHO-K1 cells, Fluo-8 calcium fluorescence; CHO-K1 hM5 cells; 0% DMSO wells, 100% maximal acetylcholine response; AID 624037, 2012; Muscarinic acetylcholine receptor M5 (Homo sapiens), P08912; activation, % at 3 µM; 360,000 tested, 0.19% active;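 active = activation above the run's mean over test compounds plus 3 SD, cut at about 23% in these data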;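 also: signal is peak over basal fluorescence ratio across the kinetic read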
# M1 antag = human M1 muscarinic receptor antagonists, primary screen, CHO-K1 cells, Fluo-8 calcium fluorescence, 1536-well. 360,000 tested, 1.3% active. Muscarinic acetylcholine receptor M1 (Homo sapiens), P11229. inhibition, % at 3 µM. CHO-K1 hM1, ACh EC80 antagonist;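 active = percent inhibition above its own plate's cutoff, namely the mean of that plate's compound wells plus 3 SD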;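 also: peak over basal fluorescence ratio during 140 s after agonist addition; 0% = ACh EC80 plus DMSO and 100% = DMSO alone without agonist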
# M1 PAM = human M1 muscarinic receptor positive allosteric modulators, primary screen, CHO-K1 cells, Fluo-8 calcium fluorescence, 1536-well | 360,000 tested, 0.088% active | CHO-K1 hM1, ACh EC20; 0% = ACh EC20, 100% = maximal ACh | AID 588819, 2011 | Muscarinic acetylcholine receptor M1 (Homo sapiens), P11229 | activation, % at 3 µM; in the data active = activation above about 19%, passing the limit was not always enough
# M5 antag = human M5 muscarinic receptor antagonists, primary screen, CHO cells, Fluo-8 calcium fluorescence | Muscarinic acetylcholine receptor M5 (Homo sapiens), P08912 | CHO-hM5 cells, ACh EC80 | inhibition, % at 3 µM | 360,000 tested, 0.59% active | AID 624040, 2012;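 active = inhibition above a per-plate cutoff, the mean of that plate's test compounds plus 3 SD, cut at about 27% in these data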;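 also: 0% = acetylcholine EC80 with DMSO and 100% = DMSO without agonist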
# Starred values were filed as active, the others as inactive; · = no result given.
SMILES,CHRM5 PAM,M1 ag,CHRM5 agonist,M1 antag,M1 PAM,M5 antag
O=C(c1cc(C2CCCCN2S(=O)(=O)c2cccs2)on1)N1CCOCC1 (stereo not given),1,-7,-2,24,-20,11
O=C(Nc1ccc(-c2nc3ccc(NC(=O)c4cccs4)cc3[nH]2)cc1)c1cccs1,-14,-5,0,38*,-17,27*
O=C(NN1CCCCC1)NN1CCCCC1,-3,-4,2,-6,9,6
COc1ccc(N2C(=O)C(Cl)=C(Nc3ccc(OC)cc3OC)C2=O)cc1,19*,7,4,-3,20,-1
CCOC(=O)C1(CCc2ccccc2)CCN(C(=O)c2occc2C)CC1,0,-13,-6,-4,9,-4
CN(C)Cc1cn(CC[C@@H]2CC[C@@H](NC(=O)Nc3ccccc3F)[C@@H](CO)O2)nn1,10,·,0,·,·,-7
Cn1c(-c2ccccc2)cnc1NCc1cc2c(cc1[N+](=O)[O-])OCO2,-3,-7,-5,-1,-3,0
CCN(CC)C(=O)N1CCN(S(=O)(=O)c2ccccc2)CC1,5,-1,2,-26,28*,3
O=C(Nc1cccn2nc(COCCO)nc12)C(c1ccccc1)c1ccccc1,-10,2,5,-5,-4,4
CCOc1ccc(S(=O)(=O)NCCC(=O)NC2CCN(Cc3ccccc3)CC2)cc1,0,-6,-3,3,4,-2
C=C(C)Cn1c2ccc(NC(=O)NCc3ccccc3)cc2c(=O)n1C,-2,-3,0,-2,0,6
Cc1cc(C(=O)CN2C(=O)NC(CC(C)C)C2=O)c(C)n1C1CC1 (stereo not given),-2,-1,6,-4,2,7
O=C(CCc1nnc(Cc2c[nH]c3ccccc23)o1)NC(C1CC1)C1CC1,2,-7,-1,-3,0,0
COc1ccc(NC(=O)Cc2cccs2)cc1S(=O)(=O)N1CCCCC1,1,3,6,-8,-3,-3
Cn1ccnc1C1CCCCN1Cc1nc(-c2ccc(Cl)cc2)no1 (stereo not given),-14,-7,-22,32*,-19,17
C=CCN(CC=C)Cc1cc(=O)oc2cc(C)cc(C)c12,-4,-7,-4,-31,-4,-6
CCc1nnc(NC(=O)CCN(c2cc(C)cc(C)c2)S(=O)(=O)c2ccc(Cl)cc2)s1,19*,-1,6,2,6,11
C#CCOCCOCCOCCNc1nc(N2CCN(C(=O)CCCCCCCCCCNC(=O)[C@H]([C@@H](C)CC)n3cc(CCCCCN)nn3)CC2)nc(N2CCN(C(=O)CCCCCCCCCCNC(=O)[C@H](CO)n3cc(CCCCCN)nn3)CC2)n1,0,19*,3,12,-21,0
Cc1ccc(NC(=O)c2ccc(NCc3ccc(F)cc3)nc2)cc1,-18,-4,-3,4,-6,32*
Cc1nc(NS(=O)(=O)c2ccccc2)sc1NC(=O)OCCN(C)C,-17,7,27*,-11,-1,2
CCCc1nc2c(=O)[nH]c3ccccc3c2o1,19*,1,0,-8,10,1
C[C@@H]1CN([C@@H](C)CO)C(=O)c2cc(Br)cnc2O[C@H]1CN(C)C(=O)CCN1CCCCC1,2,-11,1,9,-10,-3
CC(=O)Nc1cc(-c2cccnc2)cn2c(-c3ccc(F)cc3)cnc12,0,-6,0,-19,15,-2
CCOC(=O)C1(C(=O)OCC)NC(=O)CC1CC (stereo not given),2,0,3,-16,6,11
N#Cc1cnn(-c2ccc(F)cc2)c1N,19*,0,6,-20,16,-16
SMILES,CHRM5 PAM,M1 ag,CHRM5 agonist,M1 antag,M1 PAM,M5 antag
CCCn1cnc2c(=O)oc3ccccc3c21,30*,-1,-1,4,3,-2
CCC1CCCCN1CCCNC(=O)CSc1nc2nc(C)c(Cc3ccc(C)cc3)c(C)n2n1 (stereo not given),-9,-13,-8,69*,-36,8
Clc1ccc(Br)c(-c2nc3ccccc3[nH]2)c1,-2,1,-2,-5,4,14
Cc1cc(-n2[nH]c(C)c(C)c2=O)nc(-c2ccccc2O)n1,37*,-2,0,-3,3,42*
CCN(C1CCCCC1)S(=O)(=O)c1ccc(S(=O)(=O)NCc2ccncc2)cc1,-26,-1,11,35*,-22,29*
CC(C)NC(=O)C1(C)CCN1C(=O)C1(c2ccccc2)CC1 (stereo not given),3,-2,1,-29,21,-4
CC(CC(=O)c1ccc(F)cc1)N1CCN(c2ccccc2)CC1 (stereo not given),2,-8,-8,-10,-5,4
Cc1cc([N+](=O)[O-])ccc1NC(=O)CSc1nnc(C)n1C,0,4,2,-16,18,-5
c1ccc(COc2ccc(OCCCCN3CCCCC3)cc2)cc1,-25,-3,-11,35*,-26,4
CC(C)OCCCNc1ncnc2c1[nH]c1ccccc12,-28,2,5,39*,-29,30*
Clc1ccc(C(c2cccs2)N2CCNCC2)cc1 (stereo not given),-16,-3,-2,45*,-28,16
Cc1ccc(S(=O)(=O)NC(CC(C)C)C(=O)Oc2ccc3c4c(c(=O)oc3c2)CCC4)cc1 (stereo not given),-15,-4,-1,43*,-19,25
COC(=O)c1ccc(CN2CCCC(C(=O)Nc3ccc(-c4ccn[nH]4)cc3)C2)cc1 (stereo not given),-8,36*,-2,12,-8,10
CCOC(=O)C1=C(C)Nc2ccccc2N/C1=N\S(=O)(=O)c1ccc(Cl)cc1,-15,-7,4,37*,-15,14
CCOC(=O)C1CCCN(C(=O)c2ccc(-c3ccccc3Cl)o2)C1 (stereo not given),0,5,0,-8,2,-5
C(=Nn1cnnc1)c1ccc2c(c1)CCC2,-1,-4,1,-4,2,-3
CNC(=S)NC1CC2CCCC(C1)N2Cc1ccc(C)cc1 (stereo not given),28*,-15,-8,26,-36,4

# Assay outcomes deposited in PubChem by The Scripps Research Institute Molecular Screening Center.
